Test results reported in ChEMBL document CHEMBL4431351, “1,2-Benzisoselenazol-3(2H)-one Derivatives As a New Class of Bacterial Urease Inhibitors” (J Med Chem, 2016).
Activity calls are given as the source filed them. The calls are words filed in the database; no cut-off is given here.

What was measured:
[1] = Steady state inhibition of Sporosarcina pasteurii CCM 2056 urease using urea as substrate assessed as inhibition constant for final enzyme conformation-inhibitor complex by measuring ammonia levels after 120 mins by phenol-hypochlorite method
How it was run: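 S. pasteurii urease (113.5 pM final) added to stirred mixtures with 25 mM urea and varied inhibitor (water or DMF), 3 mM phosphate pH 7.5, 37°C. Ammonia sampled over 120 min by phenol-hypochlorite. Progress curves fitted to integrated slow-binding equation. Ki and Ki* derived using Km and Vmax of uninhibited enzyme.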

[2] = molecular target: T1, Urease subunit alpha/Urease subunit beta (Helicobacter pylori (strain ATCC 700392 / 26695) (Campylobacterpylori), UniProt P69996+P14916); assay: Inhibition of urease in Helicobacter pylori J99 in Brucella broth using urea as substrate preincubated for 2 hrs followed by substrate addition measured after 2 hrs by Berthelot assay; type: protein-complex assay
T1 sequence (P69996 whole entry): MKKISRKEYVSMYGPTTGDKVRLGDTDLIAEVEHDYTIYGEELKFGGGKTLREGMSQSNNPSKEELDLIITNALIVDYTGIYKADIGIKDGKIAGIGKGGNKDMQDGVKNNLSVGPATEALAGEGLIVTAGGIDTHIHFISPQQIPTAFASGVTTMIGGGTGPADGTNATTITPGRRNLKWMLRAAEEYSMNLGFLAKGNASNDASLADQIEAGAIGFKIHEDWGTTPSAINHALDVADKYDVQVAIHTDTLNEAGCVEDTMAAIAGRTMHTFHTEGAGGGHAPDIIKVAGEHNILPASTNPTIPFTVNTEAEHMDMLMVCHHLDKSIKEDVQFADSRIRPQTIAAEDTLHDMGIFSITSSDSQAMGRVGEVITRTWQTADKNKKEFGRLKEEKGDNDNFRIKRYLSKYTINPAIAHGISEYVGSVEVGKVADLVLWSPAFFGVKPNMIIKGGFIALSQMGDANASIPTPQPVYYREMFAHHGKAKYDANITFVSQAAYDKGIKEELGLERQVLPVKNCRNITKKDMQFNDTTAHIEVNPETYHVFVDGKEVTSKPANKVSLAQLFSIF
T1 sequence (P14916 whole entry): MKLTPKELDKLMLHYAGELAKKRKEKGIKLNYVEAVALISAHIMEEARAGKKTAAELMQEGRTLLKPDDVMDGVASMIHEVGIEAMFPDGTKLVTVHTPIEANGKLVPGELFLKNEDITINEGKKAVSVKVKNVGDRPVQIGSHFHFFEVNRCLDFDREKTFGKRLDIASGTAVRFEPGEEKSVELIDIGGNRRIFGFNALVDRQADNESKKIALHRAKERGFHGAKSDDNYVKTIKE
How it was run: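 Unwashed H. pylori J99 cells from 48 h Brucella broth culture (5% FBS, 1% IsoVitalex), resuspended in 10 mM PBS pH 7.2, about 1×10⁷ cfu/mL. Cells preincubated 2 h with inhibitor before 5 mM urea was added. Timed aliquots assayed by Berthelot method; three repeats.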

[3] = molecular target: T1, Urease subunit alpha/Urease subunit beta; assay: Inhibition of recombinant Helicobacter pylori urease expressed in Escherichia coli rosetta DE3 using urea as substrate assessed as transformed cell urea splitting activity after 2 hrs by Berthelot assay
How it was run: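 E. coli Rosetta pGEM::ureOP cells grown in LB with ampicillin at 37°C, induced with 0.75 mM IPTG and 0.75 mM Ni²⁺ for 24 h at 22°C, then washed thrice in PBS. Cells (1×10⁹ cfu/mL final) start the reaction in 10 mM PBS with 5 mM urea and inhibitor. Timed aliquots read by Berthelot; triplicate.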

[4] = molecular target: T1, Urease subunit alpha/Urease subunit beta; assay: Inhibition of urease in Helicobacter pylori J99 in Brucella broth using urea as substrate after 2 hrs by Berthelot assay; type: protein-complex assay
How it was run: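 H. pylori J99 passaged on blood Columbia agar, microaerophilic, 37°C. Then grown 48 h in Brucella broth with 5% FBS and 1% IsoVitalex, spun once and resuspended in 10 mM PBS pH 7.2 without washing. About 1×10⁷ cfu/mL added to PBS with 5 mM urea and inhibitor. Berthelot ammonia read-out, triplicate.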

[5] = molecular target: T1, Urease subunit alpha/Urease subunit beta; assay: Inhibition of recombinant Helicobacter pylori urease expressed in Escherichia coli rosetta DE3 using urea as substrate assessed as transformed cell urea splitting activity preincubated for 2 hrs followed by substrate addition measured after 2 hrs by Berthelot assay
How it was run: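 Induced, PBS-washed E. coli Rosetta pGEM::ureOP cells (1×10⁹ cfu/mL) held 2 h with inhibitor in 10 mM PBS. Urea then added to 5 mM. Ammonia in timed aliquots measured by Berthelot assay against an inhibitor-free reference. DMF effect checked. Three repeats.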

[6] = system: Sporosarcina pasteurii; assay: Competitive inhibition of Sporosarcina pasteurii CCM 2056 urease using urea as substrate assessed as ammonia levels after 120 mins by Lineweaver-Burk plot analysis
How it was run: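 Purified native S. pasteurii urease (113.5 pM final) preincubated with rising inhibitor levels in 3 mM phosphate buffer pH 7.5, 37°C, until equilibrium; urea 1–60 mM then added. Initial rates measured by phenol-hypochlorite ammonia read-out; mode and constants from Lineweaver-Burk plots using at least 5 inhibitor concentrations.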

[7] = system: Sporosarcina pasteurii; assay: Reversible inhibition of Sporosarcina pasteurii CCM 2056 urease using urea as substrate assessed as ammonia levels after 120 mins by fast dilution assay

O=C(Oc1ccccc1)c1ccccc1[Se][Se]c1ccccc1C(=O)Oc1ccccc1
Ki [1]: 528 nM
IC50 [2]: Not Active
IC50 [3]: Not Active
IC50 [4]: Not Active
IC50 [5]: Not Active
competitive inhibition (qualitative call) [6]: Active
reversible inhibition (qualitative) [7]: Active
